Jurkat NFkB inh = inhibitors of the PMA/ionomycin-induced NF-kB reporter in Jurkat cells; PMA/ionomycin-induced NF-kB luciferase reporter, luminescence; inhibition, % at 4 µM; 330,000 compounds, 0.53% hits; AID 435003; in the data active means inhibition above about 50%
CHOP UPR activ = activators of apoptotic arm of unfolded protein response (CHOP); CHO-CHOP luciferase reporter, UPR activation, luminescence; percent of tunicamycin response over DMSO baseline; activation, % at 10 µM; 330,000 compounds, 0.34% hits;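 active means at 10 µM dose, activation of 40% or more, normalized to positive control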
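System: CHO-CHOP luciferase reporter cell line; amount: 500 cells/well; buffer or medium: F12 medium containing 10% fetal bovine serum; incubation: 6 h compound exposure at 37 °C after overnight seeding; measured by: luciferase luminescence after 10 min with Steady-Glo reagent; evaluation: % reporter activation, DMSO baseline versus tunicamycin full activation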
UPR XBP1 act = activators of adaptive arm of unfolded protein response (XBP1). 330,000 compounds, 0.33% hits. CHO-XBP1 luciferase reporter, IRE1-XBP1 UPR activation, luminescence; percent of tunicamycin response, DMSO as zero. activation, % at 20 µM;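 active means versus positive control, 20 µM dose yields 30% or more activation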
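assay system = CHO-XBP1 luciferase reporter cells | amount = 1000 cells/well | buffer or medium = F12 plus 10% FBS | compound dosing = single point, 20 µM final compound, 1% DMSO | incubation = 16-18 h cell attachment at 37 °C, then 6 h compound exposure | detection = Steady-Glo luminescence read | controls = tunicamycin 10 µg/mL and vehicle-only wells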
697 NFkB inh = lowers PMA/ionomycin-induced NF-kB signal in 697 B cells. 697 B-cell NF-kB luciferase reporter, 16 h. inhibition, % at 4 µM. 330,000 compounds, 0.33% hits. AID 435022; in the data active means inhibition above about 35%
CHOP inhibitor = inhibitors of CHOP induction in ER stress response; CHO-K1 CHOP-promoter luciferase, tunicamycin-induced, 15-18 h; inhibition, % at 10 µM; 220,000 compounds, 3.8% hits; AID 2732;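 active means compounds that reduced the stress-induced luciferase reporter signal by more than about 70% of percent inhibition, limit read from the data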
Jurkat NFkB conf = lowers PMA/ionomycin-induced NF-kB signal in Jurkat cells. shares compounds with Jurkat NFkB inh. Jurkat NF-kB luciferase, 16 h. inhibition, % at 4 µM. 2,700 compounds, 27% hits. AID 435020;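 active means inhibition reaching about 45% at 4 µM in either replicate, limit read from the data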
Numbers stand for hits; - = inactive; . = no result given. Only a selection was taken, and hits are over-represented in it overall.

SMILES	Jurkat NFkB inh	CHOP UPR activ	UPR XBP1 act	697 NFkB inh	CHOP inhibitor	Jurkat NFkB conf
COC(=O)c1sc(N2CCN(c3ccc(Cl)cc3)CC2)nc1N	61	-	-	-	-	-
Cc1nc(Nc2nc3c(c(=O)[nH]2)CCC3)nc2ccccc12	85	-	-	-	.	57
O=C(NCC1CCCO1)c1cc([N+](=O)[O-])ccc1Cl (centres undefined)	-	-	-	-	-	.
C/C(=N\Nc1nc(C(C)(C)C)cs1)c1ccccc1	-	-	-	-	.	-
O=C(CSc1ccccn1)Nc1nc2ccc(Br)cc2s1	-	-	-	-	-	.
Cc1ccccc1NC1=CC(=O)CC(C)(C)C1	-	-	-	-	-	.
CC(=NCCc1c(C)[nH]c2ccc(C)cc12)C1=C(O)CC(c2ccccc2)CC1=O (centres undefined)	56	-	-	-	-	-
CC(C)(C)C(=O)Nc1nc(-c2ccccc2)ns1	-	-	-	-	-	.
COc1cc(-c2noc(C)c2/C=C/c2cccc([N+](=O)[O-])c2)cc(OC)c1OC	62	-	-	-	.	51
O=C(O)c1ccc(N/N=C/c2cn(Cc3ccc(F)cc3)c3ccccc23)cc1	-	-	-	-	-	.
COCCN=C1NN=C(c2cc(C)n(CC3CCCO3)c2C)CS1 (centres undefined)	-	-	-	-	-	.
O=C(NCC1CC1)c1cc([N+](=O)[O-])cc([N+](=O)[O-])c1	-	-	-	-	.	.
NS(=O)(=O)c1ccc(NC2=CC(c3ccc([N+](=O)[O-])cc3)N(c3ccc(S(N)(=O)=O)cc3)C2=O)cc1 (centres undefined)	-	-	-	-	-	.
Cc1occc1C(=O)N/N=C/c1ccc(-c2ccccc2)cc1	-	-	-	-	.	-
COc1ccc(-n2c(SCC(=O)NC3CC3)nc3ccccc3c2=O)cc1OC	-	-	-	-	.	.
CCn1c(C)cc(C(=O)CN2C(=O)c3ccccc3S2(=O)=O)c1C	69	-	-	-	.	-
COC(=O)Cc1ccc(NC(=O)c2ccccc2Cl)cc1	-	-	-	-	-	.
CCCOc1ccccc1C1CC(=O)NC2=C1C(=O)CCC2 (centres undefined)	59	-	-	-	.	-
O=S(=O)(/N=C(/Nc1nc2ccccc2s1)c1ccccc1)c1ccccc1	-	-	-	-	.	-
Cc1cccc(N2CCN(C(=O)COc3cc(=O)n(C)c4ccccc34)CC2)c1C	-	-	-	-	-	.
COc1cccc(N2CCN(c3ccc([N+](=O)[O-])cn3)CC2)c1	64	-	-	-	.	-
CCN(CC)c1ccc(/C=C/c2ccc3ccc(OC)cc3[n+]2CC)cc1	93	-	-	-	.	70
COc1cc(C2C(C#N)=C(N)Oc3cc(N(C)C)ccc32)cc2c1OCO2 (centres undefined)	67	-	-	-	.	48
Clc1ccc(-c2nnc(-c3ccccc3)o2)c(Cl)c1	-	-	-	-	-	-
CC1CCCCN1c1ncnc(N)c1[N+](=O)[O-] (centres undefined)	-	-	-	-	-	.
SMILES	Jurkat NFkB inh	CHOP UPR activ	UPR XBP1 act	697 NFkB inh	CHOP inhibitor	Jurkat NFkB conf
Cc1ccc(C)c(N2CCN(C(=O)CCS(=O)(=O)c3ccc4c(c3)CCN4C(=O)C3CC3)CC2)c1	-	-	-	-	.	.
Cc1ccc2c(c1)Oc1ccc(NC(=O)CCl)cc1C(=O)N2	64	-	-	-	107	51
CN(C(=O)COC(=O)CNC(=O)C12CC3CC(CC(C3)C1)C2)C1CCS(=O)(=O)C1 (centres undefined)	-	-	-	-	-	.
COc1cccc(-c2nc(-c3ccc(Br)o3)no2)c1	-	-	-	-	-	-
CSc1ccc(CNC(=O)Cn2nc(C)c3c(C)n(-c4ccc(C)cc4)nc3c2=O)cc1	-	-	-	-	.	.
CCOC(=O)C1=C(O)c2ccccc2C(=O)/C1=C\c1ccc(C)cc1	.	.	.	.	-	.
CC12CCC(=O)N1C(C(=O)Nc1ccccc1N1CCOCC1)CS2 (centres undefined)	-	-	-	-	.	.
CC[n+]1c(/C=C/c2ccc(N(C)C)cc2)ccc2ccccc21	.	.	.	.	-	.
COC(=O)CSc1nc(N)c2c3c(sc2n1)CCCC3	-	-	-	-	-	.
CCOC(=O)Cc1csc(Nc2ccc(Cl)cc2)n1	-	-	-	-	-	.
COc1ccc(/C=N/NC(=O)c2cccnc2)cc1COc1ccc([N+](=O)[O-])c(C)c1	57	-	-	-	-	-
O=C(OCC(=O)N1CCCC1)c1cccs1	-	-	-	-	-	.

Screening results deposited in PubChem by several laboratories.
